The nature of series [1]: Bioavailability in Sprague-Dawley rat at 1 mg/kg, po. In kind it is ADME, organism-based. Conditions: in vivo. A digest of the protocol:
(§1)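 Sprague-Dawley rats (male where specified) were dosed orally at 1 mpk, in one case as a 0.5% methylcellulose suspension. Plasma exposure was followed to give oral bioavailability, AUC, C_max and half-life.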

Series [2] in a line: Cmax in Sprague-Dawley rat at 1 mg/kg, po. Conditions: in vivo. Details: dose 1 mg/kg, route oral. In kind it is ADME, organism-based. A digest of the protocol: as §1
For the next series, the system named is THP-1. In words: Inhibition of TNFalpha release from LPS-stimulated human monocyte THP1 cells. The format is functional, cell-based.
The subject of series [3] is Rattus norvegicus. In words: Inhibition of TNFalpha production in rat LPS challenge model at 3 mg/kg, po after 24 hrs. In kind it is functional.
A short description of series [4]: Half life in Sprague-Dawley rat at 1 mg/kg, po. The format is ADME, organism-based. Conditions: in vivo. Details: dose 1 mg/kg, route oral. A digest of the protocol: as §1
A further series has as its system Blood. In words: Inhibition of LPS-stimulated TNFalpha release in human whole blood. The format is functional, tissue-based.
In series [5] the test system is Rattus norvegicus. In words: Reduction of TNFalpha production in rat LPS challenge model at 10 mg/kg, po after 3 hrs. The format is functional. Details: scale not given: the % may be the effect or the level left.
The nature of series [6]: Oral bioavailability in Sprague-Dawley rat. Conditions: in vivo. The format is ADME, organism-based. A digest of the protocol:
as §1

A short description of series [7]: Half life in Sprague-Dawley rat at 1 mg/kg. The format is ADME, organism-based. Details: dose 1 mg/kg. Conditions: in vivo. A digest of the protocol: as §1
The nature of series [8]: Clearance in Sprague-Dawley rat at 1 mg/kg. The format is ADME, organism-based. Details: dose 1 mg/kg. The conditions noted are these: in vivo.
Series [9] is described as follows: Cmax in Sprague-Dawley rat at 1 mg/kg. Details: dose 1 mg/kg. In kind it is ADME, organism-based. Conditions: in vivo. A digest of the protocol: as §1
Series [10] is described as follows: Volume of distribution in Sprague-Dawley rat at 1 mg/kg. The conditions noted are these: in vivo, read-out: Vdss. The format is ADME, organism-based. Details: dose 1 mg/kg.
The nature of series [11]: Oral bioavailability in rhesus macaque. The format is ADME, organism-based, Macaca mulatta. Conditions: rhesus monkey, in vivo.
Series [12] in a line: Half life in rhesus macaque. In kind it is ADME, organism-based, Macaca mulatta. Conditions: rhesus monkey, in vivo.
Series [13] can be described thus: Clearance in rhesus macaque. Conditions: rhesus monkey, in vivo. In kind it is ADME, organism-based, Macaca mulatta.
Series [14] is described as follows: Volume of distribution in rhesus macaque. In kind it is ADME, organism-based, Macaca mulatta. The conditions noted are these: rhesus monkey, in vivo; read-out: Vdss.
The subject of another series is Mus musculus. In words: Inhibition of TNFalpha production in BALB/c mouse at 0.3 mg/kg up to 24hrs. In kind it is functional. A digest of the protocol:
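Female Balb/c mice aged 12–16 weeks were given compound orally in 0.5% methylcellulose 22.5 h before LPS challenge. They were sacrificed 1.5 h after challenge, and plasma TNF-a was measured by ELISA.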

The test system of series [15] is Rattus norvegicus. In words: Inhibition of TNF-alpha production in rat LPS challenge model at 1 mg/kg, po after 24 hrs. The format is functional.
Series [16] relates to Rattus norvegicus. In words: Inhibition of paw swelling in AIA Lewis rat at 0.1 mg/kg, po after 21 days. Conditions: 504 h. The format is functional. A digest of the protocol:
(§2)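 Seven-week-old female Lewis rats had adjuvant injected into the left hind paw on day 0. Disease developed over 12 days, then rats were dosed orally at 0.1, 0.3, 1 or 3 mpk once daily for ten days. On days 0, 12 and 21 they were weighed, paw volumes measured and radiographs taken. Swelling of the secondary paw was scored.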

Series [17] concerns Rattus norvegicus. In words: Inhibition of paw swelling in AIA Lewis rat at 0.3 mg/kg, po after 21 days. The conditions noted are these: 504 h. The format is functional. A digest of the protocol: as §2
Series [18] deals with Rattus norvegicus. In words: Inhibition of paw swelling in AIA Lewis rat at 1 mg/kg, po after 21 days. The format is functional. Conditions: 504 h. A digest of the protocol: as §2
Series [19] deals with Rattus norvegicus. In words: Inhibition of paw swelling in AIA Lewis rat at 3 mg/kg, po after 21 days. The format is functional. Conditions: 504 h. A digest of the protocol: as §2
For series [20], the species on record is Rattus norvegicus. In words: Inhibition of paw swelling in AIA Lewis rat after 21 days. In kind it is functional. Conditions: 504 h. A digest of the protocol:
as §2

Series [21] relates to Rattus norvegicus. In words: Inhibition of TNFalpha production in rat LPS challenge model at 0.1 mg/kg, po after 24 hrs. In kind it is functional.
Series [22] deals with Rattus norvegicus. In words: Inhibition of TNF-alpha production in rat LPS challenge model at 0.3 mg/kg, po after 24 hrs. In kind it is functional.
Series [23] relates to Rattus norvegicus. In words: Inhibition of TNFalpha production in rat LPS challenge model at 3 mg/kg, po after 6 hrs. In kind it is functional.
The subject of series [24] is Rattus norvegicus. In words: Inhibition of TNFalpha production in rat LPS challenge model at 3 mg/kg, po after 16 hrs. The format is functional.
Series [25] is described as follows: Half life in rat. The format is ADME, organism-based. The conditions noted are these: in vivo. A digest of the protocol: as §1
Series [26] in a line: Oral bioavailability in rat. The format is ADME, organism-based. Conditions: in vivo. A digest of the protocol: as §1
Series [27] is described as follows: Cmax in rat. The format is ADME, organism-based. The conditions noted are these: in vivo. A digest of the protocol:
as §1

The record followed here is ChEMBL document CHEMBL1137291, “p38 MAP kinase inhibitors. Part 5: discovery of an orally bio-available and highly efficacious compound based on the 7-amino-naphthyridone scaffold” (Bioorg Med Chem Lett, 2006).

Structures are written as SMILES. pIC50: −log10 of the molar value. A value given as a limit tells only on which side of the number the result lay.

On to `O=c1ccc2c(-c3ccc(F)cc3F)[n+]([O-])ccc2n1-c1c(Cl)cccc1Cl`, for which, in series [1], the bioavailability (usually the share of a dose that reaches the circulation, judged against a reference dose that is usually intravenous) came to 98%. Also, the Cmax (usually the maximum level reached in the sampled fluid or tissue) in series [2] is 3.5 µM. In the series with THP-1, the pIC50 (commonly the negative decadic logarithm of the IC50, by convention in mol/L) is 6.70. In the series with Rattus norvegicus [3], this compound came in with an inhibition in vivo at 3 mg/kg of 80%. Also, the half-life (as a rule, the time needed for the level to fall by half in the phase considered) in [4] was 9.9 h.

Turning to `O=c1ccc2c(-c3ccc(F)cc3F)nccc2n1-c1ccccc1Cl`, the pIC50 in the series on THP-1 is 7.39; in the series on Blood, 7.06.

As to `O=c1ccc2c(-c3ccc(F)cc3F)nc(O)cc2n1-c1c(F)cccc1F`, the pIC50 in the series on THP-1 is 8.35; in the series with Blood, 6.92. Also, in the series on Rattus norvegicus [5], the Activity is 70%.

`CNc1cc2c(ccc(=O)n2-c2c(F)cccc2F)c(-c2ccc(F)cc2F)n1`: the pIC50 in the series with THP-1 is 8.14; with Blood, 7.14.

For the compound `Nc1cc2c(ccc(=O)n2-c2c(F)cccc2F)c(-c2ccc(F)cc2F)n1`, the pIC50 was 9.16 in the series with THP-1 and 7.47 with Blood. Moreover, the values for the bioavailability in series [6] and in series [11] were 68% and 22%, respectively. Also, the half-life in series [7] is 6.5 h; in series [12], 11.6 h. Further, the clearance (usually the rate of elimination divided by the concentration) in series [8] is 1.6 mL/min/kg; in series [13], 1.3 mL/min/kg. In addition, the highest level in [9] (Cmax) was 3.5 µM. In addition, the Vd in series [10] and in series [14] was 0.9 L/kg throughout. For the same compound, the values for the inhibition in vivo at 0.3 mg/kg in the series on Mus musculus, in the series on Rattus norvegicus [17] and with Rattus norvegicus [22] were greater than 90%, 54% and 75%, respectively. Moreover, the inhibition in vivo at 1 mg/kg in the series on Rattus norvegicus [15] is 79%; in the series with Rattus norvegicus [15] (read-out: Inhibition), 79%; in the series on Rattus norvegicus [18] it was 65%. Besides, the inhibition in vivo at 0.1 mg/kg was determined as 38% in the series on Rattus norvegicus [16] and 53% with Rattus norvegicus [21]. Besides, the inhibition in vivo at 3 mg/kg with Rattus norvegicus [19] was found to be 80%; in the series with Rattus norvegicus [23], 97%; with Rattus norvegicus [24], 95%; in the series on Rattus norvegicus [3], 92%. For the same compound, the 50% effect level in the series filed under Rattus norvegicus [20] (ED50) was put at a dose of 0.22 mg/kg.

In turn, `O=c1ccc2c(-c3ccc(F)cc3F)nccc2n1-c1c(Cl)cccc1Cl` had a half-life in series [25] of 2 h. For the same compound, the pIC50 was 8.18 in the series on THP-1 and 7.00 in the series with Blood. The same compound came in with a bioavailability in series [26] of 57%. This compound came in with a Cmax in [27] of 1 µM. Moreover, the results for the inhibition in vivo at 3 mg/kg with Rattus norvegicus [23], in the series on Rattus norvegicus [24] and in the series with Rattus norvegicus [3] were 61%, 37% and 27%, respectively.

As to `O=c1ccc2c(-c3ccc(F)cc3F)nccc2n1-c1c(F)cccc1F`, the negative logarithm of the IC50 (pIC50) in the series on THP-1 was 8.15; in the series with Blood, 6.84.
